pEC50, pKd: −log10 of the molar value.
How the values were obtained:
[1] = target: T1, Structural capsid protein (Human immunodeficiency virus 1, UniProt Q76129); assay: Binding affinity to HIV-1 NL4-3 monomeric capsid protein by SPR analysis
Procedure, shortened: (§1)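 SPR binding isotherms averaged over 3 replicates, with error bars as SD.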

[2] = target: T1, Structural capsid protein; assay: Binding affinity to HIV-1 NL4-3 hexameric capsid protein by SPR analysis; procedure, shortened: as §1
[3] = Metabolic stability in human liver microsomes assessed as remaining compound at 1 uM after 60 mins in absence of NADPH; type: ADME, Microsome; details: read-out: Stability
Procedure, shortened: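 No-cofactor control: human liver microsomes at 0.5 mg protein/mL in 100 mM phosphate buffer with compound at 1 µM, buffer added in place of NADPH. Incubated 60 min at 37°C with shaking, then quenched with cold ACN containing tolbutamide and labetalol internal standards. Centrifuged, supernatant diluted in water, analysed by LC-MS/MS.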

[4] = Metabolic stability in human liver assessed as intrinsic clearance at 1 uM preincubated for 10 mins followed by NADPH addition and measured after 60 mins; details: read-out: CLH
[5] = system: Human immunodeficiency virus 1; assay: Antiviral activity against HIV-1 IIIB infected in MT4 cells assessed as protection against virus induced cytotoxicity incubated for 5 days by MTT assay; type: functional, organism-based; details: Human immunodeficiency virus 1, IIIB, MT4, 120 h
[6] = Metabolic stability in human liver microsomes assessed as remaining compound at 1 uM after 60 mins in presence of NADPH; type: ADME, Microsome; details: read-out: Stability
Procedure, shortened: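 Human liver microsomes at 0.5 mg protein/mL in 100 mM potassium phosphate, compound at 1 µM final (0.99% ACN, 0.01% DMSO). After 10 min pre-warming of the microsomes at 37°C, NADPH (1 mM final, in 10 mM MgCl2) was added. Incubated at 37°C with shaking, sampled at 0, 5, 15, 30, 45 and 60 min into cold ACN with internal standards. LC-MS/MS analysis; T1/2 and CLint(mic) (µL/min/mg) from first-order kinetics.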

[7] = target: Structural capsid protein (Human immunodeficiency virus 1) (UniProt Q76129); assay: Ratio of Kd for HIV-1 NL4-3 monomeric capsid protein to Kd for HIV-1 NL4-3 hexameric capsid protein
Chain of Structural capsid protein (Human immunodeficiency virus 1) (Q76129 as listed by the source): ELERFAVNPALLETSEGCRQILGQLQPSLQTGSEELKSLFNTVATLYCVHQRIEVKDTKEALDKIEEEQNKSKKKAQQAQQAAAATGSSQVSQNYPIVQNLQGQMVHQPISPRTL

[8] = Selectivity index, ratio of CC50 for human MT4 cells to EC50 for HIV-2 ROD infected in human MT4 cells; type: toxicity, cell-based; details: read-out: Ratio CC50/EC50
[9] = system: Human immunodeficiency virus 1; assay: Antiviral activity against early stage HIV-1 infected in U87.CD4.CXCR4 cells assessed as viral infection at 60 uM preincubated with virus followed by cell addition and measured after 48 hrs by luciferase based luminometer assay (reference value: 100 +/- 8.4 %); type: functional
[10] = Selectivity index, ratio of CC50 for human MT4 cells to EC50 for HIV-1 IIIB infected in human MT4 cells; type: toxicity, cell-based; details: read-out: Ratio CC50/EC50
[11] = Cytotoxicity against human MT4 cells assessed as reduction in cell viability after 5 days by MTT assay; type: toxicity, cell-based; details: time 5 day
[12] = system: Human immunodeficiency virus 1; assay: Antiviral activity against late stage HIV-1 infected in U87.CD4.CXCR4 cells assessed as viral infection at 60 uM preincubated with virus for 48 hrs followed by cell addition and measured after 48 hrs by luciferase based luminometer assay (reference value: 100 +/- 11 %); type: functional; details: time 96 hrs
[13] = target: Structural capsid protein (Human immunodeficiency virus 1) (UniProt Q76129); assay: Binding affinity to HIV-1 NL4-3 hexameric capsid protein assessed as Koff by SPR analysis; details: filed as modulator
[14] = system: Human immunodeficiency virus 2; assay: Antiviral activity against HIV-2 ROD infected in MT4 cells assessed as protection against virus induced cytotoxicity and measured after 5 days by MTT spectrophotometric assay; type: functional, organism-based; details: Human immunodeficiency virus 2, ROD, MT4, 120 h
[15] = system: Human immunodeficiency virus 1; assay: Antiviral activity against late stage HIV-1 infected in U87.CD4.CXCR4 cells assessed as viral infection at 1 uM preincubated with virus for 48 hrs followed by cell addition and measured after 48 hrs by luciferase based luminometer assay (reference value: 100 +/- 11 %); type: functional; details: time 96 hrs
[16] = system: Human immunodeficiency virus 1; assay: Antiviral activity against early stage HIV-1 infected in U87.CD4.CXCR4 cells assessed as viral infection at 1 uM preincubated with virus followed by cell addition and measured after 48 hrs by luciferase based luminometer assay (reference value: 100 +/- 8.4 %); type: functional
[17] = Metabolic stability in human microsomes assessed as intrinsic clearance at 1 uM preincubated for 60 mins followed by NADPH addition and measured after 60 mins; type: ADME, Microsome; details: time 120 min, read-out: CLH
[18] = system: Human immunodeficiency virus 1; assay: Antiviral activity against HIV-1 infected in MT4 cells; type: functional, organism-based; details: Human immunodeficiency virus 1, MT4

T1 sequence (Q76129 whole entry): as the sequence (Q76129 as listed by the source) above

COc1ccc(N(C)C(=O)[C@H](Cc2cc(F)cc(F)c2)NC(=O)CN2CCN(C(=O)c3ccccc3[N+](=O)[O-])CC2=O)cc1
pKd [1]: 4.89 | pKd [2]: 5.28 | remaining at 1 h, 1 µM [3]: 96% | CLint scaled at 1 µM [4]: 3.3 mL/min/kg | pEC50 [5]: 5.22 | remaining at 1 h, 1 µM [6]: 0.23% | Ratio [7]: 2.5 | selectivity ratio [8]: 25 | Activity [9]: 8.1% | selectivity ratio [10]: 27 | CC50 at 120 h [11]: 160 µM | Activity [12]: 10% | K [13]: 0.25 s⁻¹ | pEC50 [14]: 5.20

Cc1[nH]c2ccccc2c1CC(=O)[C@@H](Cc1ccccc1)C(=O)N(C)c1ccccc1
pKd [1]: 5.47 | pKd [2]: 6.80 | Activity [15]: 150% | Activity [16]: -0.12% | CLint scaled at 1 µM [4]: 2.6 mL/min/kg | pEC50 [5]: 6.12 | remaining at 1 h, 1 µM [6]: 0% | Ratio [7]: 21.4 | CC50 at 120 h [11]: 32 µM | K [13]: 0.018 s⁻¹ | pEC50 [14]: 5.38

O=C(O)Cc1ccccc1Nc1c(Cl)cccc1Cl [DICLOFENAC]
CLint scaled at 1 µM [4]: 3.3 mL/min/kg

C[C@]12CC[C@H]3[C@@H](CCC4=CC(=O)CC[C@@]43C)[C@@H]1CC[C@@H]2O [TESTOSTERONE]
microsomal CLint at 1 µM [17]: 83 µL/min/mg | CLint scaled at 1 µM [4]: 74 mL/min/kg

CC(C)(C#Cc1ccc(-c2ccc(Cl)c3c(NS(C)(=O)=O)nn(CC(F)(F)F)c23)c([C@H](Cc2cc(F)cc(F)c2)NC(=O)Cn2nc(C(F)(F)F)c3c2C(F)(F)[C@@H]2C[C@H]32)n1)S(C)(=O)=O
pEC50 [18]: 9.98

COc1ccc(N(C)C(=O)[C@H](Cc2cc(F)cc(F)c2)NC(=O)CN2CCN(C(=O)c3ccccc3C(F)(F)F)CC2=O)cc1
pKd [1]: 4.92 | pKd [2]: 5.28 | pEC50 [5]: 4.92 | Ratio [7]: 2.2 | selectivity ratio [8]: 22 | selectivity ratio [10]: 9.2 | CC50 at 120 h [11]: 110 µM | K [13]: 0.25 s⁻¹ | pEC50 [14]: 5.30

COc1ccc(N(C)C(=O)[C@H](Cc2ccccc2)NC(=O)CN2CCN(C(=O)c3ccc(Cl)cc3)CC2=O)cc1
pEC50 [5]: < 5.05 | selectivity ratio [8]: < 1 | selectivity ratio [10]: < 1 | CC50 at 120 h [11]: 9 µM | pEC50 [14]: < 5.05

COc1ccc(N(C)C(=O)[C@H](Cc2ccccc2)NC(=O)CN2CCN(C(=O)c3ccccc3[N+](=O)[O-])CC2=O)cc1
pEC50 [5]: 4.66 | selectivity ratio [8]: 72 | selectivity ratio [10]: 8.2 | CC50 at 120 h [11]: 180 µM | pEC50 [14]: 5.60

COc1ccc(N(C)C(=O)[C@H](Cc2ccccc2)NC(=O)CN2CCN(C(=O)c3cccc(F)c3)CC2=O)cc1
pEC50 [5]: 4.64 | selectivity ratio [8]: > 50 | selectivity ratio [10]: > 10 | CC50 at 120 h [11]: > 230 µM | pEC50 [14]: 5.34

COc1ccc(N(C)C(=O)[C@H](Cc2cc(F)cc(F)c2)NC(=O)CN2CCN(C(=O)c3ccc(N)cc3)CC2=O)cc1
pEC50 [5]: 4.74 | selectivity ratio [8]: > 6.9 | selectivity ratio [10]: > 12 | CC50 at 120 h [11]: > 220 µM | pEC50 [14]: 4.49

COc1ccc(N(C)C(=O)[C@H](Cc2cc(F)cc(F)c2)NC(=O)CN2CCN(C(=O)c3ccc(Cl)cc3)CC2=O)cc1
pEC50 [5]: < 4.72 | selectivity ratio [8]: < 1 | selectivity ratio [10]: < 1 | CC50 at 120 h [11]: 19 µM | pEC50 [14]: < 4.72
